# MC4R barr agon: human MC4R agonism via beta-arrestin; P32245; U2OS MC4R beta-arrestin complementation, luminescence; percent of melanotan II response, DMSO zero; activation, % at 8.9 µM; actives 0.98% (n = 360,000); AID 540308;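 active = activation above a per-plate cutoff, the mean activation of sample wells on that plate plus 3 SD, cut at about 8% in these data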
# Target sequence (P32245 whole entry, looked up): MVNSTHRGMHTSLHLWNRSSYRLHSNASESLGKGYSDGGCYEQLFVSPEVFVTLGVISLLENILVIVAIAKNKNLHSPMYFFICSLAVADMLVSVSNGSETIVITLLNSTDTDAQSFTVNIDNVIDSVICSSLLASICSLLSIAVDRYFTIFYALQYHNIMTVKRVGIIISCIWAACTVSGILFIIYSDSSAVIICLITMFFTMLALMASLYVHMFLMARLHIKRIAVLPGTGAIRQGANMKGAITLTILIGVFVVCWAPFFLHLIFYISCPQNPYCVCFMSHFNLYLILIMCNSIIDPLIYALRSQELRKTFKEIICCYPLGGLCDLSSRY
# XBP1 UPR activ: adaptive UPR (XBP1) activation. CHO-XBP1 luciferase reporter, IRE1-XBP1 UPR activation, luminescence; percent of tunicamycin response, DMSO as zero. activation, % at 20 µM. actives 0.33% (n = 330,000);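 active = versus positive control, 20 µM dose yields 30% or more activation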
#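 Material: CHO-XBP1 cells stably carrying IRE1-XBP1-driven luciferase reporter | Medium: F12 with 10% serum | Compound dosing: 20 µM single concentration, DMSO 1% | Incubation: Overnight seeding at 37 °C, 6 h compound treatment at 37 °C | Detection: Steady-Glo luminescence read | Read-out basis: % activation of reporter signal versus tunicamycin and DMSO controls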
# CHOP UPR activ: apoptotic UPR (CHOP) activation | actives 0.34% (n = 330,000) | AID 449763 | activation, % at 10 µM | CHO-CHOP luciferase reporter, luminescence; percent of tunicamycin response over DMSO baseline;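 active = at 10 µM dose, activation of 40% or more, normalized to positive control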
#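 Test system: CHO-CHOP cells, stable luciferase reporter of PERK-eIF2a-CHOP signalling | Quantity: 500 CHO-CHOP cells per well | Buffer or medium: F12 plus 10% serum | Compound dosing: 10 µM single point, 0.5% DMSO | Schedule: 6 h compound treatment, 37 °C | Signal: Luciferase luminescence | Control set: Tunicamycin high control, DMSO low control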
# MC4R antagonist: antagonists of human melanocortin 4 receptor (MC4R). P32245. MC4R-expressing cells, MTII-stimulated cAMP, LANCE TR-FRET. inhibition, % at 6.5 µM. actives 0.48% (n = 360,000);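 active = inhibition above its plate's cutoff, the mean of tested wells on that plate plus 3 SD, cut at about 29% in these data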
#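 System: U2OS-MC4R stable cell line; Technique: Eu-cAMP/anti-cAMP TR-FRET, emission 671 nm; Repeats: single well per compound; Also added: Melanotan II; Dosing: one concentration, 6.5 µM nominal; Schedule: 30-min compound, 1-h challenge, 1-h detection, room temperature.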
# Bfl-1 A1 inh: inhibitors of the anti-apoptotic protein A1, read as caspase activation. caspase activation, % (concentration not given with the values). MEF A1-2A-BIM cells, Caspase-Glo 3/7 luminescence, 3 h; percent of clofoctol response, vehicle zero. AID 2462. actives 0.066% (n = 330,000);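 active = over half of replicate activation scores above 10%, or exactly half above 10 with the replicate mean above 10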
# Numbers stand for hits; - = inactive; . = not tested or not shown. An excerpt weighted towards active compounds, which were near 2% of everything screened.
SMILES,MC4R barr agon,XBP1 UPR activ,CHOP UPR activ,MC4R antagonist,Bfl-1 A1 inh
NC(=O)COC(=O)CC1CC2CCC1C2 (centres undefined),-,-,-,-,-
Cc1ccc2ccccc2c1C(O)c1ncc(-c2ccccc2Cl)[nH]1 (centres undefined),-,.,.,-,.
Cc1ccc(C(=O)N2NC(c3ccc(F)cc3)C3C(=O)N(c4ccc(C)cc4)C(=O)C32)cc1 (centres undefined),-,-,-,-,-
Cc1nn(C(=O)CNS(=O)(=O)c2ccccc2)c(C)c1Sc1ccc(Cl)cc1,8.9,-,-,-,-
COc1ccccc1-c1cc(C(F)(F)F)nc(S(=O)(=O)CCCC(=O)Nc2cc(C)on2)n1,-,-,-,-,-
Cc1ccc(NC(=O)c2ccccc2)cc1,-,-,-,-,-
COc1ccccc1-c1cc(C(F)(F)F)nc(S(=O)(=O)CCCC(=O)NC(C)C)n1,-,-,-,-,8.5
O=C(O)c1ccc(Sc2nnc(-c3cccc(Br)c3)o2)c([N+](=O)[O-])c1,-,-,-,-,-
O=C(COC(=O)c1ccc(S(=O)(=O)N2CCCC2)cc1)Nc1ccccc1Cl,-,.,.,-,.
O=c1c2c(-c3ccccc3)csc2nc2c3ccccc3c(NCCN3CCOCC3)nn12,9.3,.,.,-,.
CC1(C(=O)Nc2cccc(C#N)c2)CCN1C(=O)c1ccccc1CCc1ccccc1 (centres undefined),-,.,.,-,.
c1ccc(CNc2nc(NCCc3ccncc3)c3sccc3n2)cc1,-,.,.,-,.
CC1(C(=O)NCc2cccc3ccccc23)CCN1Cc1cccc2c1OCO2 (centres undefined),-,.,.,-,.
CC1(C(=O)NC2CCc3ccccc32)CCN1CCc1ccccc1 (centres undefined),8.6,.,.,-,.
CCOC(=O)Cn1nc(-c2ccccc2)c2cnc3ccc(CC)cc3c21,8.4,-,-,-,-
COc1cccc(-c2noc(-c3ccc(Cl)nc3)n2)c1,8.7,-,-,-,-
CCc1nc2ccc(C(=O)Nc3cc(-c4ccccc4)ccc3OC)cn2c1N(C)C(=O)c1cccc(OC)c1,-,.,.,-,.
Cc1ccc(Cl)cc1NC(=O)c1cc2ccccc2cc1O,8.4,-,-,-,-
COc1ccc(CC(=O)NNC(=O)c2ccc(SCc3cc(F)ccc3F)c([N+](=O)[O-])c2)cc1,9.0,-,-,-,-
CCOC(=O)c1cnc2ccc(OCC)cc2c1N1CCN(c2ccccc2OC)CC1,-,-,-,32.1,-
OCCN1CCN(c2ncnc3c2ncn3[C@H]2CN(Cc3ccncc3)C[C@@H](CO)O2)CC1,-,.,.,-,.
COC(=O)[C@@H](Cc1c[nH]c2ccccc12)NCc1cccc(B(O)O)c1,-,.,.,-,.
CC1CCN(S(=O)(=O)c2ccc3c(c2)C(=NO)c2cc(S(=O)(=O)N4CCC(C)CC4)ccc2-3)CC1,34.1,-,-,-,-
COc1ccc(-c2n[nH]c(C)c2-c2ccc(Cl)cc2)c(O)c1,9.1,-,-,-,-
Cc1ccccc1C(=O)NC(=S)NCC1CCCO1 (centres undefined),-,-,-,-,-
SMILES,MC4R barr agon,XBP1 UPR activ,CHOP UPR activ,MC4R antagonist,Bfl-1 A1 inh
CCCCC1=CC2=C(c3ccco3)C(=O)C(C)(OC(=O)c3ccc(OC)cc3)C(=O)C2=CN1Cc1ccc(OC)cc1 (centres undefined),.,-,-,.,.
O=C(Nc1ccccc1N1CCCCC1)c1ccc(Cl)cc1,-,-,-,-,7.3
CCS(=O)(=O)NCCc1cc2c(OC)ccc(OC)c2[nH]c1=O,-,-,-,-,-
COc1ccc2ccccc2c1-c1sc(Nc2ccccc2)n[n+]1-c1ccc(F)cc1,11.9,-,-,-,-
COc1ccc(C(=O)NC(=S)Nc2ccc([N+](=O)[O-])cc2C)cc1OC,8.9,-,-,-,-
CC(C)CCn1cnc2c([nH]c3cccc(Cl)c32)c1=O,9.4,-,-,-,-
CCOc1ccc(OCc2ccc(C(=O)NN=Cc3ccc[nH]3)cc2)cc1,-,-,-,-,9.7
COc1ccccc1NC(=O)NC1CCCc2ccccc21 (centres undefined),-,-,-,-,-
Cc1[nH]n(-c2ccc([N+](=O)[O-])cc2)c(=O)c1C=NCCc1c[nH]c2ccccc12,8.4,-,-,-,-
O=C(NC1CCCCC1)C(c1cccnc1)N(C(=O)CCl)c1ccc(F)cc1 (centres undefined),-,.,.,-,-
CNc1cc(-c2ccc(CC#N)cc2)ncn1,-,.,.,-,.
O=C(NC(=S)Nc1ccccc1N1CCCC1)c1ccc(F)cc1,-,-,-,-,-
O=S(=O)(c1ccc2c(c1)C(=NO)c1cc(S(=O)(=O)N3CCCCC3)ccc1-2)N1CCCCC1,-,133.6,148.6,-,-
O=C1NCC(c2ccccc2)C1C(=O)N/N=C\c1ccc(-c2cccc(Cl)c2Cl)o1 (centres undefined),-,-,-,-,-
O=c1oc(Cl)c(Cl)c2ccccc12,-,-,88,-,-
C=CCNc1ncnc2c1ncn2[C@H]1CN(Cc2cc(OC)c(OC)c(OC)c2)C[C@@H](CO)O1,-,.,.,-,.
O=c1c(-c2ccccc2)c1-c1ccccc1,.,-,57.7,.,.
Cc1ccc(Cn2cc(CCC(=O)O)c3ccccc32)cc1,-,-,-,-,-
CC(CC(=O)Nc1ccc2c(c1)c(=O)n(C)n2-c1cccs1)c1ccccc1 (centres undefined),-,.,.,-,.
O=C(NC(Cc1ccc(O)cc1)C(=O)O)c1ccco1 (centres undefined),-,-,-,-,-
Cc1ccc(Cl)cc1N1CCN(Cc2nc3c(c(=O)[nH]c(=O)n3C)n2Cc2ccccc2F)CC1,-,-,-,-,-
CSc1ccccc1NC(=O)c1cc(-c2ccc3c(c2)OCO3)on1,12,-,-,-,-
O=C(N/N=C\c1cn[nH]c1-c1ccc(Cl)cc1)c1cccs1,8.8,-,-,-,-
COc1cccc(-c2nc(-c3ccc(C(=O)O)cc3)no2)c1,-,-,-,-,-
CCOc1ccccc1CNC(=O)CCc1cn(CC)c2ccccc12,-,-,-,-,-
CC(C)C1C(=O)N(Cc2cn(CC3CCCCC3)nn2)CCS(=O)(=O)N1Cc1ccc(-c2cccc(CO)c2)cc1 (centres undefined),-,.,.,-,.
Cc1ccc(C(=O)Nc2ccc(OCc3ccccc3)cc2)cc1[N+](=O)[O-],9.5,-,-,-,-
CCOC(=O)N1CCc2c(sc3c2C(=O)NC(c2ccccc2)N3)C1 (centres undefined),9.0,-,-,-,-
O=C(O)c1ccc(N/N=C/C2=C(N3CCOCC3)C(=C\c3ccccc3)/CC2)cc1,-,-,-,28.6,-
CCSc1ccc(-c2nn(-c3ccccc3)cc2/C=C(/C#N)C(=O)NC)cc1,-,.,.,-,8.3
